Measurements from ChEMBL document CHEMBL3407471, “Development of potent inhibitors of pyocyanin production in Pseudomonas aeruginosa” (J Med Chem, 2015).
Activity calls are given as the source filed them. How the calls were made is not given here.

What was measured:
Pseudomonas aeruginosa [1] = assay: Inhibition of quorum sensing activity in wild-type Pseudomonas aeruginosa PA14 assessed as inhibition of pyocyanin production at 100 uM by spectrophotometry relative to control; assay type: functional
Procedure, shortened: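 Wild-type P. aeruginosa PA14 cultures exposed to compound at 100 μM. Pyocyanin read as absorbance at 695 nm. Efficacy scaled so that wild-type pyocyanin level = 0% and absorbance equal to background medium = 100%.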

Pseudomonas aeruginosa [2] = assay: Antimicrobial activity against wild-type Pseudomonas aeruginosa PA14; assay type: functional

| Structure (SMILES) | Efficacy (Pseudomonas aeruginosa [1]) | Activity (Pseudomonas aeruginosa [2]) |
| --- | --- | --- |
| CCCCCCCCCCCC(=O)Nc1ccnc(C(F)(F)F)c1 | 27% | inactive |
| CCCCCCCCCC(=O)CC(=O)Nc1ccnc(F)c1 | -8.5% | inactive |
| CCCCCCCCCCCC(=O)Nc1ccncc1C(F)(F)F | -17% | inactive |
| CCCCCCCCCCCC(=O)OCc1ccncc1 | -15% | inactive |
| O=C(CCCCCOc1cccc([N+](=O)[O-])c1)Nc1ccnc(C(F)(F)F)c1 | 39% | inactive |
| O=C(CCCCCOc1ccc(F)cc1)Nc1ccnc(C(F)(F)F)c1 | 54% | inactive |
| O=C(CCCCCCc1cccc(F)c1)Nc1ccnc(C(F)(F)F)c1 | 96% | inactive |
| O=C(CCCCCOc1cccc(Br)c1)Nc1cccc(C(F)(F)F)c1 | 62% | inactive |
| O=C(CCCCCNc1cccc(F)c1)Nc1ccnc(C(F)(F)F)c1 | 100% | inactive |
| CCCCCCCCCCCCNC(=O)c1c[nH]c2ccccc12 | 4.4% | inactive |
| O=C(CCCCCOc1cccc(Cl)c1)Nc1ccnc(C(F)(F)F)c1 | 101% | inactive |
| COc1cc(NC(=O)CCCCCCCOc2cccc(Br)c2)ccn1 | 60% | inactive |
| COc1cc(NC(=O)CCCCCCOc2cccc(Br)c2)ccn1 | 75% | inactive |
| O=C(CCCCOc1cccc(Br)c1)Nc1ccnc(C(F)(F)F)c1 | 95% | inactive |
| CCCCCCCCCC(=O)CC(=O)Nc1ccccn1 | 44% | inactive |
| Cc1cc(NC(=O)CCCCCOc2cccc(Br)c2)ccn1 | 80% | inactive |
| O=C(CCCCCOc1cccc(C(F)(F)F)c1)Nc1ccnc(C(F)(F)F)c1 | 59% | inactive |
| COc1nccc(NC(=O)CCCCCOc2cccc(Br)c2)n1 | 16% | inactive |
| O=C(CCCCCOc1cccc(Br)c1)Nc1ccnc(Cl)c1 | 89% | inactive |
| O=C(CCCCCSc1cccc(F)c1)Nc1ccnc(C(F)(F)F)c1 | 94% | inactive |
| CCCCCCCCCCCCNC(=O)Cc1c[nH]c2ccccc12 | 0.6% | inactive |
| O=C(CCCCCOc1cccc(Br)c1)Nc1cc(C(F)(F)F)cc(C(F)(F)F)c1 | 44% | inactive |

| Structure (SMILES) | Efficacy (Pseudomonas aeruginosa [1]) | Activity (Pseudomonas aeruginosa [2]) |
| --- | --- | --- |
| COc1cc(NC(=O)CCCCCOc2cccc(Br)c2)nc(OC)n1 | 15% | inactive |
| O=C(CCCCCOc1cccc(Br)c1)Nc1ccncc1C(F)(F)F | 15% | inactive |
| O=C(CCCCCOc1cccc(I)c1)Nc1ccnc(C(F)(F)F)c1 | 95% | inactive |
| CCCCCCCCCC(=O)CC(=O)Nc1cccnc1 | 10% | inactive |
| CCCCCCCCCCCC(=O)Nc1cccnc1 | 34% | inactive |
| CCCCCCCCCCCC(=O)Nc1ccncn1 | 55% | inactive |
| COc1cc(NC(=O)CCCCCOc2cccc(Br)c2)ccn1 | 73% | inactive |
| O=C(CCCCCOc1ccc(Br)cc1)Nc1ccnc(C(F)(F)F)c1 | 88% | inactive |
| CCCCCCCCCCCC(=O)Nc1ccnc(Br)c1 | 34% | inactive |
| CCCCCCCCCC(=O)CC(=O)Nc1ccncn1 | 64% | inactive |
| CCCCCCCCCCCC(=O)Nc1cc(C)nc2ccccc12 | -24% | inactive |
| CCCCCCCCCCCCNC(=O)c1ccncc1 | 13% | inactive |
| O=C(CCCCCCOc1cccc(Br)c1)Nc1ccnc(C(F)(F)F)c1 | 23% | inactive |
| CCCCCCCCCC(=O)CC(=O)Nc1cnccn1 | 21% | inactive |
| COc1cc(NC(=O)CCCOc2cccc(Br)c2)ccn1 | 20% | inactive |
| O=C(CCCOc1cccc(Br)c1)Nc1ccnc(F)c1 | 32% | inactive |
| O=C(CCCCCOc1ccc(F)cc1F)Nc1ccnc(C(F)(F)F)c1 | 49% | inactive |
| CCCCCCCCCC(=O)CC(=O)Nc1ccc2c(c1)c1ccccc1n2CC | 9.3% | inactive |
| O=C(CCCCCOc1ccccc1Br)Nc1ccnc(C(F)(F)F)c1 | 94% | inactive |
| CCCCCCCCCCCC(=O)Nc1ccncc1 | 28% | inactive |
| O=C(CCCCCOc1cccc(O)c1)Nc1ccnc(C(F)(F)F)c1 | 70% | inactive |
| CCCCCCCCCCCC(=O)Nc1ccc2[nH]ccc2c1 | -11% | inactive |

| Structure (SMILES) | Efficacy (Pseudomonas aeruginosa [1]) | Activity (Pseudomonas aeruginosa [2]) |
| --- | --- | --- |
| CCCCCCCCCCCCNC(=O)c1cc2ccccc2n1C | -9.2% | inactive |
| CCCCCCCCCCCC(=O)Nc1ccnc(OC)c1 | -5.1% | inactive |
| CCCCCCCCCCCC(=O)NCc1ccncc1 | 7.7% | inactive |
| COc1cc(NC(=O)CCCCOc2cccc(Br)c2)ccn1 | 81% | inactive |
| N#Cc1cccc(OCCCCCC(=O)Nc2ccnc(C(F)(F)F)c2)c1 | 0.48% | inactive |
| CCCCCCCCCC(=O)CC(=O)Nc1ccnc(OC)c1 | 24% | inactive |
| CCCCCCCCCCCC(=O)Nc1cnccn1 | -38% | inactive |
| CCCCCCCCCCCC(=O)Nc1ncccn1 | 23% | inactive |
| CCCCCCCCCC(=O)CC(=O)Nc1ncccn1 | -0.51% | inactive |
| O=C(CCCCCOc1cccc(Br)c1)Nc1ccncc1 | 53% | inactive |
| O=C(CCCCCOc1c(F)c(F)c(F)c(F)c1F)Nc1ccnc(C(F)(F)F)c1 | 21% | inactive |
| CCCCCCCCCCCC(=O)N1CCN(c2ccncc2)CC1 | -42% | inactive |
| O=C(CCCCCOc1cccc(Br)c1)Nc1ccnc(F)c1 | 31% | inactive |
| O=C(CCCCCOc1ccccc1O)Nc1ccnc(C(F)(F)F)c1 | 95% | inactive |
| CCCCCCCCCCCC(=O)Nc1ccccn1 | 55% | inactive |
| O=C(CCCCCOc1ccccc1F)Nc1ccnc(C(F)(F)F)c1 | 78% | inactive |
| O=C(CCCCCOc1c(F)cccc1F)Nc1ccnc(C(F)(F)F)c1 | 66% | inactive |
| CCCCCCCCCCCCCCCCOC(=O)C1COc2ccccc21 (stereo not drawn) | 1.5% | inactive |
| O=C(CCCCC#Cc1cccc(F)c1)Nc1ccnc(C(F)(F)F)c1 | 97% | inactive |
| CCCCCCCCCCCC(=O)O/N=C1\COc2ccccc21 | 12% | inactive |
